Compound activity (PubChem)
Scp1 inh: blocks human Scp-1 phosphatase activity; Q9GZU7; hit rate 0.88% among 340,000; Recombinant Scp1, phosphopeptide, malachite green phosphate absorbance; inhibition, % at 20 µM;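 active = inhibition above about 50% at 20 µM, limit read from the data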;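 note: plate controls were DMSO wells with enzyme for no effect and wells lacking enzyme for full effect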
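Test system – truncated SCP-1 phosphatase (76-261aa) · Reagent – Phosphorylated 17-residue peptide substrate · Incubation – 45 min room-temperature reaction, 5 min colour, 30 min stabiliser · Detection – colorimetric phosphate reagent with accelerator and stabiliser, absorbance at 630 nm · Measure – % inhibition at 20 µM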
STEP block: blocks human striatal-enriched tyrosine phosphatase. P54829. recombinant STEP, OMFP fluorogenic substrate, fluorescence. inhibition, % at 20 µM. hit rate 0.25% among 360,000;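 active = inhibition at 20 µM, scaled per plate between control wells, above about 37%, limit read from the data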;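 note: 0% = DMSO with enzyme and substrate and 100% = substrate only without enzyme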
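Assay system: isolated STEP enzyme / Timing: 20 min at room temperature, dark / Doses: 20 µM, 1% DMSO / Technique: fluorescence intensity, excitation 480 nm, emission 540 nm / Reagent: fluorogenic phosphatase substrate OMFP at 25 µM final / Measure: percent inhibition scaled to no-enzyme and uninhibited-enzyme controls, plate-pattern corrected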
PP5 primary: inhibitors of human protein phosphatase 5 (PP5); purified PP5c, OMFP substrate fluorescence; hit rate 0.18% among 320,000; inhibition, % at 6.7 µM; P53041; AID 1987;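 active = inhibition above the campaign's mean inhibition across all tested compounds plus 3 SD, cut at about 9.5% in these data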;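 note: 0% = DMSO only and 100% = 100 µM cantharidin control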
Target sequence (P53041 whole entry, looked up): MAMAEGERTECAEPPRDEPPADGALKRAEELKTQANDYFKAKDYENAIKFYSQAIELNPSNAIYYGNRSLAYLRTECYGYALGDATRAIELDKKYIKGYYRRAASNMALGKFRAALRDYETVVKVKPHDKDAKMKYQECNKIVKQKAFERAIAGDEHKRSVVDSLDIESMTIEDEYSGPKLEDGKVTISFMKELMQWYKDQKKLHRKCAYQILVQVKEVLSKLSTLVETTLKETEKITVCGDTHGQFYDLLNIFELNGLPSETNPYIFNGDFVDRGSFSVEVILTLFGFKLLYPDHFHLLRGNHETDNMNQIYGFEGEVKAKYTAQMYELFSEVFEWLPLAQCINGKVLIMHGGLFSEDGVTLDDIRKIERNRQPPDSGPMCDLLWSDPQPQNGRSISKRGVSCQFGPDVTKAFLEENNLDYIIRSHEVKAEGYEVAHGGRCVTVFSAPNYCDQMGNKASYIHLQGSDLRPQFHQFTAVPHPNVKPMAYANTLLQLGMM
PP1 counter: counter-screen for PP5 inhibitors: inhibitors of human PP1-alpha | AID 2235 | purified PP1alpha, OMFP fluorescence | hit rate 0.9% among 320,000 | inhibition, % at 6.7 µM;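 active = inhibition above the mean inhibition of all tested compounds plus 3 SD, computed separately for each screening campaign, cut at about 15% in these data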
LMPTP block: LMPTP (human) inhibition; P24666; recombinant LMPTP-A, OMFP fluorogenic substrate, fluorescence intensity; inhibition, % at 20 µM; hit rate 0.22% among 360,000;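 active = compounds that cut the enzyme signal by at least half of the control window in the single-dose screen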;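 note: plate controls were DMSO wells with enzyme plus substrate for no effect and substrate without enzyme for full effect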
Target sequence (P24666 whole entry, looked up): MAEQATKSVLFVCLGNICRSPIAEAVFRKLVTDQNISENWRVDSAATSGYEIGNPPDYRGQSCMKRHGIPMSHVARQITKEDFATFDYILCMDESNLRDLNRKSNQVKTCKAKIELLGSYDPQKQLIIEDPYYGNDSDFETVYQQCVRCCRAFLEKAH
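Test system – LMPTP-A enzyme · Amount – LMPTP-A at 0.625 nM final in the reaction · Buffer or medium – Bis-Tris pH 6.0, DTT, detergent · Reagent – OMFP 400 µM · Doses – single 20 µM dose · Schedule – reaction 50 min, room temperature, dark · Detection – fluorescence intensity of OMFP turnover product · Evaluation – percent inhibition versus substrate-only and uninhibited controls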
PP5 inh confirm: confirmation of human PP5 phosphatase inhibitors; shares compounds with PP5 primary; inhibition, % at 6.7 µM; hit rate 22% among 460; Purified PP5, fluorogenic phosphatase substrate, fluorescence; in the data active = inhibition above about 9.5%
PP1 inh counter: counter-screen for PP5 inhibitors: human PP1 phosphatase inhibition; PP1 enzyme, fluorescent phosphatase substrate; inhibition, % at 6.7 µM; shares compounds with PP5 primary; hit rate 4% among 460; in the data active = inhibition above about 16%
Numbers without * were called inactive; · = no result given. Rows were chosen to be rich in hits. Some 1.9% of all compounds tested hit in one or more screens of this group.

SMILES | Scp1 inh | STEP block | PP5 primary | PP1 counter | LMPTP block | PP5 inh confirm | PP1 inh counter
COC(=O)c1c(NC(=O)COC(=O)CNC(=O)c2ccco2)sc(C)c1C | -8 | -1 | 3 | -1 | 0 | · | ·
CC(=O)N(CN1C(=O)c2ccc([N+](=O)[O-])cc2C1=O)c1cccc(C(=O)O)c1 | -3 | -4 | 23* | 0 | -2 | -2 | -4
CC(C)COC(=O)N1CC(O)CC1C(=O)O (stereo not drawn) | -9 | -3 | 11* | -10 | 0 | -1 | -2
COC(=O)CCC(=O)OC1(C)C(=O)C=C2C=C(C3CC3)N(CCCOC(C)C)C=C2C1=O (stereo not drawn) | 24 | 3 | 10* | 5 | 0 | 35* | 11
Cc1ccc(C(=O)CSc2nnc(CNc3ccc(C)cc3C)n2Cc2ccco2)cc1 | 9 | 2 | 7 | 10 | 4 | · | ·
O=C1N/C(=N\S(=O)(=O)Cc2ccccc2)S/C1=C/c1cccc([N+](=O)[O-])c1 | 0 | 1 | 11* | 5 | 0 | -2 | 6
O=C(Nc1nnc(SCc2ccc(F)cc2)s1)c1cccnc1Cl | -9 | -3 | -1 | 1 | 1 | · | ·
COC(=O)CNC(c1ccccc1)c1cc(Br)ccc1NC(=O)CNC(=O)OCc1ccccc1 (stereo not drawn) | 2 | 10 | 4 | 4 | 3 | · | ·
Cc1onc(-c2c(Cl)cccc2Cl)c1C(=O)N/N=C(\N)COc1ccc(Cl)cc1 | -13 | 9 | 12* | 14 | -2 | 0 | 7
Cc1cccc(Nc2ccc(C(=O)O)cc2[N+](=O)[O-])c1C | -12 | 2 | 0 | 5 | 1 | · | ·
COC(=O)c1ccccc1NC(=O)c1noc2c1CCCC2 | -11 | -1 | 1 | 6 | 1 | · | ·
Cc1c(NC(=S)NC(NC(=O)CC(C)C)C(Cl)(Cl)Cl)c(=O)n(-c2ccccc2)n1C (stereo not drawn) | -5 | 4 | 0 | 0 | 0 | · | ·
COC(=O)c1ccc(NC(=O)C2C3C=CC(O3)C2C(=O)O)cc1 (stereo not drawn) | 6 | -9 | 21* | 8 | -1 | 5 | 6
Cc1cc(C(=O)CSc2nncs2)c(C)n1Cc1ccco1 | -4 | 0 | 1 | -2 | 1 | · | ·
C[C@@H]1CC=C[C@@H]2[C@H]1C(=O)N(Cc1ccccc1)[C@H]2c1cccc(Br)c1 | 1 | 3 | · | · | 3 | · | ·
COc1ccccc1NC(=O)C1C2C=CC(O2)C1C(=O)O (stereo not drawn) | · | · | 15* | 3 | · | 3 | 7
O=C(C[n+]1cc(-c2ccc(F)cc2)n2c1CCC2)Nc1nc(-c2ccc(F)cc2)cs1 | 9 | -1 | 4 | 13 | 5 | · | ·
COC(=O)CCC(=O)OC1(C)C(=O)C=C2C=C(C3CC3)N(CCc3ccccn3)C=C2C1=O (stereo not drawn) | -6 | 5 | 11* | 2 | 3 | 42* | 19*
O=C(Cn1nc(-c2ccccc2)c2ccccc2c1=O)Nc1ccc(F)cc1 | -5 | 3 | -2 | -2 | 2 | · | ·
Cc1nn(-c2nnc(C)c(=O)[nH]2)c(C)c1SCC(=O)Nc1ccc(C(C)C)cc1 | 21 | 5 | -10 | 5 | 0 | · | ·
CCOC(=O)N1CCN(S(=O)(=O)c2ccc3c(c2)NC(=O)CO3)CC1 | -10 | -2 | · | · | 1 | · | ·
O=C(NCc1ccccc1F)C1CCCN(S(=O)(=O)c2ccc(-n3cnnn3)cc2)C1 (stereo not drawn) | 12 | -2 | 0 | -4 | -1 | · | ·
COc1ccc(/C(C)=N/NC(=O)c2nnn(-c3nonc3N)c2-c2cccs2)cc1 | -8 | -5 | 1 | -8 | -1 | · | ·
Cc1cccc(NC(=O)C2CCN(S(C)(=O)=O)CC2)c1C | -7 | -2 | 11* | -1 | -1 | -8 | -6
CCc1c(C(=O)NCCc2ccc(OC)c(OC)c2)[nH]c(C)c1C(C)=O | -5 | -1 | 13* | 0 | -1 | -6 | -4
SMILES | Scp1 inh | STEP block | PP5 primary | PP1 counter | LMPTP block | PP5 inh confirm | PP1 inh counter
NC(=O)c1ccc(C(F)(F)F)n(Cc2c(Cl)cccc2Cl)c1=O | -2 | -1 | 12* | -2 | 5 | 6 | 8
Cc1ccc(NC(=O)C2C3C=CC(O3)C2C(=O)O)c(C)c1 (stereo not drawn) | -7 | -2 | 18* | 3 | -2 | 0 | 12
O=C(Nc1cccc(F)c1)Nc1ccc2c(c1)C(=O)OC2 | -4 | 1 | -1 | -4 | 0 | · | ·
COc1ccc(C(=O)Nc2ccc(S(=O)(=O)NC(C)=O)cc2)cc1 | -4 | 1 | 12* | -1 | -1 | -7 | -5
COc1ccccc1NC(=O)Cn1nc(-c2ccncc2)nc1SCC(=O)NC1CCCC1 | -19 | 5 | 11* | -2 | -1 | -7 | -7
O=C(NCc1ccccc1)C(=O)NCC1OCCN1C(=O)c1cccs1 (stereo not drawn) | -11 | -2 | 1 | 2 | -1 | · | ·
COC(=O)c1ccc(N)c(N=CC2=C(O)CC(C)(C)CC2=O)c1 | -30 | 0 | 3 | 3 | -1 | · | ·
Cc1cccc(NC(=O)C2C(C(=O)O)C3C=CC2C32CC2)c1C (stereo not drawn) | 3 | 2 | 1 | -6 | 0 | · | ·
Cc1cc(CNC(=O)Cn2cc([N+](=O)[O-])cn2)c2ccccc2n1 | -5 | 0 | 3 | -4 | 2 | · | ·
O=C(NCc1ccccc1)Nc1cc(Cl)ccc1Cl | -5 | 1 | 0 | 0 | 4 | · | ·
CCc1ccc(CN(C)C(=O)CCc2nc3ccccc3n(-c3ccc(OC)cc3)c2=O)cc1 | -14 | 3 | 10* | 4 | 2 | 2 | 2
O=C(NNc1ccc(C(F)(F)F)cc1[N+](=O)[O-])c1ccc(NS(=O)(=O)c2ccc(F)cc2)cc1 | -11 | -3 | 10* | 9 | 2 | 3 | 3
COC(=O)CCC(=O)OC1(C)C(=O)C2=CN(C3CC3)C(c3ccc(OC)cc3)=CC2=C(Br)C1=O (stereo not drawn) | 11 | 0 | 11* | 3 | 9 | 37* | 12
Nc1cc2nsnc2cc1Br | 6 | 35 | 11* | 5 | 22 | 49* | 1
CC(C)C[C@H](NC(=O)c1nc[nH]c1C(=O)NCC(=O)OC(C)(C)C)C(=O)OCc1ccccc1 | -6 | -1 | 12* | 9 | 3 | 9 | 9
COc1cc(C=O)ccc1OC(=O)Nc1ccccc1 | -1 | 1 | 12* | -2 | -2 | -3 | -2
CC(C)C[C@H](NC(=O)c1[nH]cnc1C(=O)N[C@@H](C)C(=O)OC(C)(C)C)C(=O)OC(C)(C)C | -11 | 2 | 11* | 10 | 3 | 7 | 8
COC(=O)CCC(=O)OC1(C)C(=O)C2=CN(CC(C)C)C(c3ccc(OC)cc3)=CC2=C(Br)C1=O (stereo not drawn) | · | · | 15* | 7 | · | 31* | 12
O=C(Nc1nnc(C2=COCCO2)o1)c1cccc([N+](=O)[O-])c1 | -2 | 1 | 0 | -5 | -3 | · | ·
CC(=O)c1ccc(NC(=O)c2cn(-c3ccccc3)nc2-c2ccncc2)cc1 | -12 | 1 | 0 | -1 | -1 | · | ·
C/C=C/C(=O)Nc1cccc(C2=NOC3(C2)C[C@H](C(N)=O)N(C(=O)/C=C/C)C3)c1 (stereo partly drawn) | -3 | 1 | 0 | -4 | -2 | · | ·
Cc1ccc(CNC(=O)C2CCCN2C(=O)Nc2ccc(C)cc2)cc1 (stereo not drawn) | -3 | 0 | -1 | 2 | -1 | · | ·
